Results from ChEMBL document CHEMBL2040727, “Substituted thiazoles VI. Synthesis and antitumor activity of new 2-acetamido- and 2 or 3-propanamido-thiazole analogs” (2012).

tested on: PC-3; assay: Growth inhibition of human PC3 cells at 10 uM after 48 hrs by coulter counter analysis; format: functional; details: PC-3, 48 h, read-out: GI
In short: (§1)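 Single-dose NCI 60-line panel screen of test compounds. Cells grown in RPMI 1640 with 10% FBS. Compounds dissolved in DMSO, then diluted in phosphate buffer saline (final DMSO below 1%). Wells run in duplicate at 6 × 10⁴ cells/ml. Controls held PBS and DMSO at matching dilutions. Incubation 48 h at 37 °C under humidified 5% CO2. Cells diluted tenfold in saline and counted by Coulter counter. Percent growth inhibition taken from mean-graph of treated-cell growth.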

Structure (SMILES)	inhibition of growth at 10 µM [%]
Cc1cnc(NC(=O)CCN2CCN(c3ccccc3)CC2)s1	< 10
CCOC(=O)c1sc(NC(=O)CN(C)C)nc1C	< 10
CCOC(=O)c1sc(NC(=O)CCN2CCOCC2)nc1C	< 10
CCOC(=O)c1sc(NC(=O)CCN2CCN(C)CC2)nc1C	< 10

tested on: SK-MEL-28; assay: Growth inhibition of human SK-MEL-28 cells at 10 uM after 48 hrs by coulter counter analysis; format: functional; details: SK-MEL-28, 48 h, read-out: GI; in short: as §1

Structure (SMILES)	inhibition of growth at 10 µM [%]
Cc1cnc(NC(=O)CCN2CCN(c3ccccc3)CC2)s1	< 10
CCOC(=O)c1sc(NC(=O)CN(C)C)nc1C	< 10
CCOC(=O)c1sc(NC(=O)CCN2CCOCC2)nc1C	< 10
CCOC(=O)c1sc(NC(=O)CCN2CCN(C)CC2)nc1C	< 10

tested on: A498; assay: Growth inhibition of human A498 cells at 10 uM after 48 hrs by coulter counter analysis; format: functional; details: A498, 48 h, read-out: GI; in short: as §1

Structure (SMILES)	inhibition of growth at 10 µM [%]
Cc1cnc(NC(=O)CCN2CCN(c3ccccc3)CC2)s1	< 10
CCOC(=O)c1sc(NC(=O)CN(C)C)nc1C	< 10
CCOC(=O)c1sc(NC(=O)CCN2CCOCC2)nc1C	< 10
CCOC(=O)c1sc(NC(=O)CCN2CCN(C)CC2)nc1C	< 10

tested on: HCT-116; assay: Growth inhibition of human HCT116 cells at 10 uM after 48 hrs by coulter counter analysis; format: functional; details: HCT-116, 48 h, read-out: GI; in short: as §1

Structure (SMILES)	inhibition of growth at 10 µM [%]
Cc1cnc(NC(=O)CCN2CCN(c3ccccc3)CC2)s1	< 10
CCOC(=O)c1sc(NC(=O)CN(C)C)nc1C	< 10
CCOC(=O)c1sc(NC(=O)CCN2CCOCC2)nc1C	< 10
CCOC(=O)c1sc(NC(=O)CCN2CCN(C)CC2)nc1C	< 10

tested on: RXF 393; assay: Growth inhibition of human RXF393 cells at 10 uM after 48 hrs by coulter counter analysis; format: functional; details: RXF 393, 48 h, read-out: GI; in short: as §1

Structure (SMILES)	inhibition of growth at 10 µM [%]
Cc1cnc(NC(=O)CCN2CCN(c3ccccc3)CC2)s1	< 10
CCOC(=O)c1sc(NC(=O)CN(C)C)nc1C	< 10
CCOC(=O)c1sc(NC(=O)CCN2CCOCC2)nc1C	< 10
CCOC(=O)c1sc(NC(=O)CCN2CCN(C)CC2)nc1C	< 10

tested on: NCI-H460; assay: Growth inhibition of human NCI-H460 cells at 10 uM after 48 hrs by coulter counter analysis; format: functional; details: NCI-H460, 48 h, read-out: GI; in short: as §1

Structure (SMILES)	inhibition of growth at 10 µM [%]
Cc1cnc(NC(=O)CCN2CCN(c3ccccc3)CC2)s1	< 10
CCOC(=O)c1sc(NC(=O)CN(C)C)nc1C	< 10
CCOC(=O)c1sc(NC(=O)CCN2CCOCC2)nc1C	< 10
CCOC(=O)c1sc(NC(=O)CCN2CCN(C)CC2)nc1C	< 10

tested on: SNB-19; assay: Growth inhibition of human SNB19 cells at 10 uM after 48 hrs by coulter counter analysis; format: functional; details: SNB-19, 48 h, read-out: GI; in short: as §1

Structure (SMILES)	inhibition of growth at 10 µM [%]
Cc1cnc(NC(=O)CCN2CCN(c3ccccc3)CC2)s1	< 10
CCOC(=O)c1sc(NC(=O)CN(C)C)nc1C	< 10
CCOC(=O)c1sc(NC(=O)CCN2CCOCC2)nc1C	< 10
CCOC(=O)c1sc(NC(=O)CCN2CCN(C)CC2)nc1C	< 10

tested on: DU-145; assay: Growth inhibition of human DU145 cells at 10 uM after 48 hrs by coulter counter analysis; format: functional; details: DU-145, 48 h, read-out: GI; in short: as §1

Structure (SMILES)	inhibition of growth at 10 µM [%]
Cc1cnc(NC(=O)CCN2CCN(c3ccccc3)CC2)s1	< 10
CCOC(=O)c1sc(NC(=O)CN(C)C)nc1C	< 10
CCOC(=O)c1sc(NC(=O)CCN2CCOCC2)nc1C	< 10
CCOC(=O)c1sc(NC(=O)CCN2CCN(C)CC2)nc1C	< 10

tested on: HT-29; assay: Growth inhibition of human HT-29 cells at 10 uM after 48 hrs by coulter counter analysis; format: functional; details: HT-29, 48 h, read-out: GI; in short: as §1

Structure (SMILES)	inhibition of growth at 10 µM [%]
Cc1cnc(NC(=O)CCN2CCN(c3ccccc3)CC2)s1	< 10
CCOC(=O)c1sc(NC(=O)CN(C)C)nc1C	< 10
CCOC(=O)c1sc(NC(=O)CCN2CCOCC2)nc1C	< 10
CCOC(=O)c1sc(NC(=O)CCN2CCN(C)CC2)nc1C	< 10

tested on: SNB-75; assay: Growth inhibition of human SNB75 cells at 10 uM after 48 hrs by coulter counter analysis; format: functional; details: SNB-75, 48 h, read-out: GI
In short: (§2)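 Single-dose screen in the NCI 60 cell line panel. Cells grown in RPMI 1640 with 10% FBS. Compounds dissolved in DMSO and diluted in phosphate buffered saline, final DMSO under 1%. Duplicate wells seeded from culture at 6 × 10⁴ cells/ml. Incubated 48 h at 37 °C, humidified, 5% CO2. Cells diluted tenfold in saline and Coulter-counted. Percent growth inhibition computed against PBS/DMSO controls.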

Structure (SMILES)	inhibition of growth at 10 µM [%]
Cc1cnc(NC(=O)CCN2CCN(c3ccccc3)CC2)s1	< 10
CCOC(=O)c1sc(NC(=O)CN(C)C)nc1C	< 10
CCOC(=O)c1sc(NC(=O)CCN2CCOCC2)nc1C	< 10
CCOC(=O)c1sc(NC(=O)CCN2CCN(C)CC2)nc1C	< 10

tested on: NCI-H23; assay: Growth inhibition of human NCI-H23 cells at 10 uM after 48 hrs by coulter counter analysis; format: functional; details: NCI-H23, 48 h, read-out: GI; in short: as §1

Structure (SMILES)	inhibition of growth at 10 µM [%]
Cc1cnc(NC(=O)CCN2CCN(c3ccccc3)CC2)s1	< 10
CCOC(=O)c1sc(NC(=O)CN(C)C)nc1C	< 10
CCOC(=O)c1sc(NC(=O)CCN2CCOCC2)nc1C	< 10
CCOC(=O)c1sc(NC(=O)CCN2CCN(C)CC2)nc1C	< 10

tested on: CCRF-CEM; assay: Growth inhibition of human CCRF-CEM cells at 10 uM after 48 hrs by coulter counter analysis; format: functional; details: read-out: GI; in short: as §1

Structure (SMILES)	inhibition of growth at 10 µM [%]
CCOC(=O)c1sc(NC(=O)CCN2CCOCC2)nc1C	< 10
CCOC(=O)c1sc(NC(=O)CCN2CCN(C)CC2)nc1C	96.2

tested on: 786-0; assay: Growth inhibition of human 786-0 cells at 10 uM after 48 hrs by coulter counter analysis; format: functional; details: 786-0, 48 h, read-out: GI; in short: as §1

Structure (SMILES)	inhibition of growth at 10 µM [%]
Cc1cnc(NC(=O)CCN2CCN(c3ccccc3)CC2)s1	< 10
CCOC(=O)c1sc(NC(=O)CN(C)C)nc1C	< 10
CCOC(=O)c1sc(NC(=O)CCN2CCOCC2)nc1C	< 10
CCOC(=O)c1sc(NC(=O)CCN2CCN(C)CC2)nc1C	< 10

tested on: HOP-62; assay: Growth inhibition of human HOP62 cells at 10 uM after 48 hrs by coulter counter analysis; format: functional; details: HOP-62, 48 h, read-out: GI; in short: as §1

Structure (SMILES)	inhibition of growth at 10 µM [%]
Cc1cnc(NC(=O)CCN2CCN(c3ccccc3)CC2)s1	< 10
CCOC(=O)c1sc(NC(=O)CN(C)C)nc1C	< 10
CCOC(=O)c1sc(NC(=O)CCN2CCOCC2)nc1C	< 10
CCOC(=O)c1sc(NC(=O)CCN2CCN(C)CC2)nc1C	< 10

tested on: U-251; assay: Growth inhibition of human U251 cells at 10 uM after 48 hrs by coulter counter analysis; format: functional; details: U-251, 48 h, read-out: GI; in short: as §2

Structure (SMILES)	inhibition of growth at 10 µM [%]
Cc1cnc(NC(=O)CCN2CCN(c3ccccc3)CC2)s1	< 10
CCOC(=O)c1sc(NC(=O)CN(C)C)nc1C	< 10
CCOC(=O)c1sc(NC(=O)CCN2CCOCC2)nc1C	< 10
CCOC(=O)c1sc(NC(=O)CCN2CCN(C)CC2)nc1C	< 10

tested on: A549; assay: Growth inhibition of human A549/ATCC cells at 10 uM after 48 hrs by coulter counter analysis; format: functional; details: A549, 48 h, read-out: GI; in short: as §1

Structure (SMILES)	inhibition of growth at 10 µM [%]
Cc1cnc(NC(=O)CCN2CCN(c3ccccc3)CC2)s1	< 10
CCOC(=O)c1sc(NC(=O)CN(C)C)nc1C	< 10
CCOC(=O)c1sc(NC(=O)CCN2CCOCC2)nc1C	< 10
CCOC(=O)c1sc(NC(=O)CCN2CCN(C)CC2)nc1C	< 10

tested on: EKVX; assay: Growth inhibition of human EKVX cells at 10 uM after 48 hrs by coulter counter analysis; format: functional; details: read-out: GI; in short: as §1

Structure (SMILES)	inhibition of growth at 10 µM [%]
Cc1cnc(NC(=O)CCN2CCN(c3ccccc3)CC2)s1	11.4
CCOC(=O)c1sc(NC(=O)CN(C)C)nc1C	< 10
CCOC(=O)c1sc(NC(=O)CCN2CCOCC2)nc1C	< 10
CCOC(=O)c1sc(NC(=O)CCN2CCN(C)CC2)nc1C	15.9

tested on: HL-60(TB); assay: Growth inhibition of human HL-60(TB) cells at 10 uM after 48 hrs by coulter counter analysis; format: functional; details: HL-60, 48 h, read-out: GI
In short: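 Cells grown in RPMI 1640 with 10% FBS. Compound was dissolved in DMSO and diluted in PBS (under 1% DMSO final), then added in duplicate wells to culture at 6 × 10⁴ cells/ml. PBS/DMSO vehicle controls were included. Incubated at 37 °C, humidified 5% CO₂, for 48 h. Cells were diluted 10-fold in saline and Coulter-counted. Single-dose NCI-60 screen, read as percent growth inhibition.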

Structure (SMILES)	inhibition of growth at 10 µM [%]
Cc1cnc(NC(=O)CCN2CCN(c3ccccc3)CC2)s1	< 10
CCOC(=O)c1sc(NC(=O)CN(C)C)nc1C	< 10
CCOC(=O)c1sc(NC(=O)CCN2CCOCC2)nc1C	< 10
CCOC(=O)c1sc(NC(=O)CCN2CCN(C)CC2)nc1C	< 10

tested on: CAKI-1; assay: Growth inhibition of human Caki1 cells at 10 uM after 48 hrs by coulter counter analysis; format: functional; details: CAKI-1, 48 h, read-out: GI; in short: as §1

Structure (SMILES)	inhibition of growth at 10 µM [%]
Cc1cnc(NC(=O)CCN2CCN(c3ccccc3)CC2)s1	< 10
CCOC(=O)c1sc(NC(=O)CN(C)C)nc1C	< 10
CCOC(=O)c1sc(NC(=O)CCN2CCOCC2)nc1C	< 10
CCOC(=O)c1sc(NC(=O)CCN2CCN(C)CC2)nc1C	12.5

tested on: K562; assay: Growth inhibition of human K562 cells at 10 uM after 48 hrs by coulter counter analysis; format: functional; details: K562, 48 h, read-out: GI; in short: as §1

Structure (SMILES)	inhibition of growth at 10 µM [%]
Cc1cnc(NC(=O)CCN2CCN(c3ccccc3)CC2)s1	< 10
CCOC(=O)c1sc(NC(=O)CN(C)C)nc1C	< 10
CCOC(=O)c1sc(NC(=O)CCN2CCOCC2)nc1C	< 10
CCOC(=O)c1sc(NC(=O)CCN2CCN(C)CC2)nc1C	< 10

tested on: MOLT-4; assay: Growth inhibition of human MOLT4 cells at 10 uM after 48 hrs by coulter counter analysis; format: functional; details: MOLT-4, 48 h, read-out: GI; in short: as §1

Structure (SMILES)	inhibition of growth at 10 µM [%]
Cc1cnc(NC(=O)CCN2CCN(c3ccccc3)CC2)s1	< 10
CCOC(=O)c1sc(NC(=O)CN(C)C)nc1C	< 10
CCOC(=O)c1sc(NC(=O)CCN2CCOCC2)nc1C	< 10
CCOC(=O)c1sc(NC(=O)CCN2CCN(C)CC2)nc1C	< 10
